An excerpt weighted towards active compounds, which were near 1.1% of everything screened.
SR-BI DiI inh: inhibitors of SR-BI mediated HDL lipid uptake, primary screen, ldlA[mSR-BI] cells, fluorescence, single point | Scavenger receptor class B member 1 (Mus musculus), Q61009 | ldlA[mSR-BI] CHO cells, DiI-HDL uptake fluorescence, 3 h | inhibition, % at 12.5 µM | 320,000 tested, 0.96% active | AID 488896, 2010;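 active means mean replicate inhibition of at least 70% and a set share of replicates each scoring 70 or more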
Target sequence (Q61009 whole entry, looked up): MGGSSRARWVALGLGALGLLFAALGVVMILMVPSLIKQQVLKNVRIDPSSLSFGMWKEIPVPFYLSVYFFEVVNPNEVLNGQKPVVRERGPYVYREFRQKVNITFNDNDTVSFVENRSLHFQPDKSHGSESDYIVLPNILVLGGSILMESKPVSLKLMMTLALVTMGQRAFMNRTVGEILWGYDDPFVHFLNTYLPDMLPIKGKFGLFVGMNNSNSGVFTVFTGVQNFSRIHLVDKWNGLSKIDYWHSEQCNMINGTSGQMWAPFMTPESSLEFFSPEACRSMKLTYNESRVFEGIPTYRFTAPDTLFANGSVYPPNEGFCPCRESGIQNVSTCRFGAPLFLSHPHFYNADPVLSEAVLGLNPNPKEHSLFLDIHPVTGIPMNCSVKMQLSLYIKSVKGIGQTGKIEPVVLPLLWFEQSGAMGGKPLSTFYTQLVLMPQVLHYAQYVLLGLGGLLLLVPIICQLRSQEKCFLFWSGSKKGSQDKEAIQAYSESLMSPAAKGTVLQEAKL
GSK3beta inhib: human GSK3beta kinase inhibitors, primary screen, biochemical, cell-free homogeneous, HTS. GST-GSK3beta kinase, ADP-Glo luminescence, 60 min; active compounds read low. Glycogen synthase kinase-3 beta (Homo sapiens), P49841. activity score (negative = inhibition), % at 10 µM. 300,000 tested, 0.038% active;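 active means more than half of replicate wells score below -50%, meaning over 50% inhibition versus plate controls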
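Test system: GST-fused GSK3beta enzyme, cell-free | Quantity: 1.6 ng GST-GSK3beta enzyme per well | Reagent: 25 µM ATP with peptide substrate | Schedule: 60 min enzyme reaction, room temperature | Signal: Luminescent ADP-Glo measurement of ADP formed | Read-out basis: Score relative to plate controls | Control set: DMSO and 20 µM GW8510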
CDK5 inh: inhibitors of human CDK5/p35 kinase, primary screen, biochemical, single concentration. inhibition, % at 10 µM. 330,000 tested, 0.01% active. AID 488839, 2010. Cyclin-dependent kinase 5 (Homo sapiens) + Cyclin-dependent kinase 5 activator 1 (Homo …. Recombinant CDK5/p35, ADP-Glo luminescence, 60 min;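 active means highest replicate inhibition of at least 50% and at least 75% of replicates reaching 50%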
SR-BI uptake up: activators of SR-BI mediated DiI-HDL uptake, primary screen, ldlA[mSR-BI] CHO cells, DiI fluorescence; 3 h; 100 = double the neutral-control signal; activation, % at 12.5 µM; 320,000 tested, 0.096% active;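 active means mean replicate activation of at least 60% and every replicate at or above 60%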
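Test system: SR-BI-overexpressing, LDLR-lacking CHO cells; Also added: labelled HDL, 10 µg/mL; Measured by: bottom-read cell fluorescence after medium removal, ex 550/em 595 nm; Timing: 3 h uptake period with compound, 37 °C; Buffer or medium: F12, 0.5% BSA, 25 mM HEPES; Doses: single compound concentration, delivered by pin transfer.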
GSK3A inh: blockers of GSK3A enzyme activity – biochemical, luminescence, cell-free homogeneous, HTS, primary screen | Glycogen synthase kinase-3 alpha (Homo sapiens), P49840 | GSK-3 alpha kinase, ADP-Glo luminescence, 60 min | inhibition, % at 10 µM | 320,000 tested, 0.1% active | AID 2650, 2010;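 active means more than half of replicates show inhibition above 20%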;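 further: GST-tagged GSK-3 alpha with peptide substrate and 25 µM ATP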
Each line names hits and unclear results; the compound was inactive in the other large screens.

CCOC(=O)N1CCC(NC(=O)c2ccc3c(c2)N(C)C(=O)/C(=C/c2cccc(OC)c2)S3)CC1	SR-BI DiI inh 75
O=C(Cc1ccc(NC(=O)C2CCCN(C(=O)C3CCCC3)C2)cc1)Nc1cccc(C(=O)N2CCCC2)c1 (configuration not stated)	SR-BI DiI inh 75 (no result: GSK3beta inhib, GSK3A inh)
CCOc1ccc(/C=C2/C(=N)N3OC(C)=CC3=NC2=O)cc1OC	SR-BI uptake up 86 (no result: GSK3A inh)
Cc1cccc(-n2c(N)c(-c3nc4ccccc4n3C)c3nc4ccccc4nc32)c1	SR-BI DiI inh 73
CC(=O)Oc1ccc(-c2ccc(C(=O)Nc3cccc(S(=O)(=O)N4CCOCC4)c3)cc2)cc1	SR-BI DiI inh 81
Cc1[nH]c2ccccc2c1/C=N/NC(=O)c1cccc([N+](=O)[O-])c1	none
COc1ccc(/C=C2\Sc3ccc(C(=O)NCCCN4CCCC4)cc3N(C)C2=O)cc1OC	SR-BI DiI inh 78
COc1ccccc1NC(=O)/C=C/c1cc([N+](=O)[O-])ccc1OC(F)F	none (no result: SR-BI DiI inh, SR-BI uptake up)
O=C(N/N=C/c1cccc([N+](=O)[O-])c1)c1ccc(COc2ccccc2-c2ccccc2)cc1	SR-BI DiI inh 74
CCOC(=O)N1CCC(NC(=S)Nc2ccc3nc(N4CCN(CC)CC4)cc(C)c3c2)CC1	none (no result: SR-BI DiI inh, SR-BI uptake up)
O=C(Nc1ccsc1C(=O)NC1CC1)c1ccccc1	GSK3A inh 64
Cc1cc(=O)oc2c3c(cc(OCC(=O)NCC(=O)O)c12)OC(C)(C)CC3	none
CCOc1ccc(N(CC(=O)N2CCOCC2)S(=O)(=O)c2ccc(SC)cc2)cc1	none (no result: SR-BI DiI inh, SR-BI uptake up)
CN(CCCNC(=O)CCC(=O)N1CCOc2ccccc21)Cc1ccccc1	none
CC(=O)c1ccccc1N(C(=O)c1ccco1)C(C(=O)NC1CCCC1)c1ccc(N2CCOCC2)cc1 (configuration not stated)	none
CC(C)OCCCN1CC(=O)N2C(c3cccc([N+](=O)[O-])c3)c3[nH]c4ccccc4c3C[C@H]2C1=O (some centres not stated)	SR-BI DiI inh 81
Fc1ccc2[nH]c3c(c2c1)CN(C(=S)NCc1ccccc1)CC3	none
COc1ccc(OCC(=O)Nc2cccc(S(=O)(=O)N(C)c3ccccc3)c2)c([N+](=O)[O-])c1	none (no result: GSK3beta inhib)
COc1ccc(CN2CCN(S(=O)(=O)c3ccc(NC(C)=O)cc3)CC2)c(OC)c1OC	none
CCOC(=O)Nc1sc(C)nc1-c1ccccc1	none
COc1ccccc1CCC(=O)Nc1ccc2c(c1)CN(Cc1ccc(C)o1)CC2	SR-BI DiI inh 81 (no result: GSK3beta inhib)
CN(C)C(=O)c1cccc(-c2csc(N3CCC(C(N)=O)CC3)n2)c1	none (no result: SR-BI DiI inh, GSK3beta inhib, CDK5 inh, SR-BI uptake up)
N#CC1=C2SCN(Cc3ccccc3)CN2C(=O)CC1c1ccccc1F (configuration not stated)	GSK3A inh 61
CCOc1ccccc1NC(=O)c1cc(S(=O)(=O)NCc2ccco2)ccc1F	none
COc1ccccc1OCC(=O)Nc1ccc(Cl)cc1	none
Cn1nc(C(=O)Nc2cc(Cl)ccc2N2CCCC2)c2ccccc2c1=O	SR-BI DiI inh 93 (no result: GSK3beta inhib)
Cc1cc(C(=O)N/N=C/c2c(C)nn(-c3ccccc3)c2C)n[nH]1	none
O=C(N/N=C/c1sc(=O)n(-c2ccccc2)c1Cl)c1ccccc1	SR-BI DiI inh 85
COc1ccc(NC(=O)NNC(=O)c2ccc3ccccc3c2O)cc1OC	SR-BI DiI inh 115
Cc1ccccc1SCC(=O)NNC(=O)c1ccccc1O	SR-BI DiI inh 79
O=C1N=c2ccc([N+](=O)[O-])cc2=C1c1sc(=O)[nH]c1O	none (no result: GSK3beta inhib)
Cc1nc2ccccc2c2oc(C(=O)Nc3ccc(C(C)C)cc3)cc12	none
CCn1c(C)nc2cc(-c3nc4n(n3)Cc3ccccc3-4)ccc21	GSK3A inh 51
COc1ccc(C(=O)Nc2ccc(C3(C#N)CCCC3)cc2)cc1	SR-BI DiI inh 88
Cc1cccc2c1nc(-c1ccccc1)n1cnnc21	SR-BI uptake up 854
CCOc1ccc(/C=C2/Sc3ccc(C(=O)NCC4CCCO4)cc3N(C)C2=O)cc1OC (configuration not stated)	none
COc1ccc(CC(=O)OCC(=O)N(C)C2CCS(=O)(=O)C2)cc1OC (configuration not stated)	none
COc1ccc(Br)cc1/C=N/NC(=O)c1ccc2nc[nH]c2c1	none
COc1cc(/C=N/n2nnnc2Nc2ccccc2)cc(OC)c1OC	SR-BI DiI inh 89
COc1cc(/C=N/Nc2nc(Nc3ccccc3)nc(-n3nc(C)cc3C)n2)cc(OC)c1OC	none
COc1ccc(C2=Nn3c(nnc3-c3ccncc3)SC2)cc1OC	GSK3A inh 67
NNC(=O)c1sc(-c2ccc(Cl)cc2)cc1N	SR-BI DiI inh 110
O=C(CC1SC(N2CCCCC2)=NC1=O)Nc1cccc(C(=O)NCc2ccc(F)cc2)c1 (configuration not stated)	none (no result: GSK3beta inhib, GSK3A inh)
O=C(CCCc1ccccc1)NC12CC3CC(CC(C3)C1)C2	none
COc1ccc(OC)c(NC(=O)c2cc(S(=O)(=O)NCc3ccco3)ccc2F)c1	SR-BI DiI inh 83
CCOC(=O)N1CCN(C(=O)c2ccc3c(c2)N(C)C(=O)/C(=C\c2ccc(OCC)c(OC)c2)S3)CC1	none
Cc1ccc(S(=O)(=O)N2CCOCC2)cc1C(=O)OCC(=O)N1CCc2ccccc2C1	SR-BI DiI inh 76 (no result: GSK3A inh)
Cc1ccc(O)c(NC2=C(Cl)C(=O)N(Cc3ccccc3)C2=O)c1	SR-BI DiI inh 77 (no result: GSK3A inh)
COc1ccc(N2CCN(S(=O)(=O)CCNC(=O)c3ccc(Br)o3)CC2)cc1	none
COCCN(C(=O)Nc1ccc(OC)cc1OC)C1CCN(C(C)=O)CC1	SR-BI DiI inh 80 (no result: SR-BI uptake up)
O=[N+]([O-])c1cccc(N/N=C/c2cccc(O)c2O)c1	none
CC(C)c1ccc2c(c1)C1(NN=C(c3ccccc3)S1)C(=O)N2 (configuration not stated)	SR-BI DiI inh 106
Cc1cc(C(=O)N2CCCC(C(=O)c3ccc4ccccc4c3)C2)n(C)n1 (configuration not stated)	none
CCOC(=O)N1CCC(NC(=S)Nc2ccc3nc(N4CCN(C)CC4)cc(C)c3c2)CC1	SR-BI uptake up 112

Screening results: PubChem, Broad Institute
